Data taken from ChEMBL document CHEMBL5058577, “EUbOPEN Chemogenomics Library 2 (Multiplex)” (2022).

Test system: U2OS
Experiment: Multiplex assay against U2OS
Format: toxicity, cell-based
Details: human
Method in brief: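 Cells were classed with CellPathfinder machine-learning gating, first as Hoechst high-intensity objects or normal cells, then (normal cells) as healthy, pyknosed or fragmented nuclei, and finally (pyknosed cells) as mitotic or apoptotic. Staining of live cells at seeding used Hoechst33342, BioTracker Green Microtubule Cytoskeleton Dye, MitoTracker Red and Annexin V Alexa Fluor 680, with imaging on a CQ1 microscope at 37°C and 5% CO2 after compound addition. Tubulin, mitochondrial-mass and membrane-permeability phenotypes are per cents of healthy-nucleus cells.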

[1] = 12 h, 1 µM, compound concentration 1 uM, replicate 1
[2] = 12 h, 1 µM, compound concentration 1 uM, replicate 2
[3] = 12 h, 10 µM, compound concentration 10 uM, replicate 1
[4] = 12 h, 10 µM, compound concentration 10 uM, replicate 2
[5] = 24 h, 1 µM, compound concentration 1 uM, replicate 1
[6] = 24 h, 1 µM, compound concentration 1 uM, replicate 2
[7] = 24 h, 10 µM, compound concentration 10 uM, replicate 1
[8] = 24 h, 10 µM, compound concentration 10 uM, replicate 2
[9] = 48 h, 1 µM, compound concentration 1 uM, replicate 1
[10] = 48 h, 1 µM, compound concentration 1 uM, replicate 2
[11] = 48 h, 10 µM, compound concentration 10 uM, replicate 1
[12] = 48 h, 10 µM, compound concentration 10 uM, replicate 2

N#Cc1c(N)nc(SCc2csc(-c3ccc(Cl)cc3)n2)c(C#N)c1-c1ccc(OCCO)cc1 [CAPADENOSON]
Population Apoptotic (%) [1]: 78% | Population Fragmented Nuclei (%) [1]: 25% | Population Healthy Nuclei (%) [1]: 65% | Population Hoechst High Intensity Objects (%) [1]: 5% | Population Membrane Permeable-Phenotype (%) [1]: 14% | Population Mitochondria Different-Phenotype (%) [1]: 4% | Population Mitotic Cells (%) [1]: 21% | Population Normal (%) [1]: 94% | Population Pyknosed Nuclei (%) [1]: 8% | Population Tubulin-Different-Phenotype (%) [1]: 10% | Total Cell Count [1]: 236 | Population Apoptotic (%) [2]: 80% | Population Fragmented Nuclei (%) [2]: 18% | Population Healthy Nuclei (%) [2]: 75% | Population Hoechst High Intensity Objects (%) [2]: 1% | Population Membrane Permeable-Phenotype (%) [2]: 5% | Population Mitochondria Different-Phenotype (%) [2]: 2% | Population Mitotic Cells (%) [2]: 20% | Population Normal (%) [2]: 98% | Population Pyknosed Nuclei (%) [2]: 6% | Population Tubulin-Different-Phenotype (%) [2]: 1% | Total Cell Count [2]: 150 | Population Apoptotic (%) [3]: 64% | Population Fragmented Nuclei (%) [3]: 35% | Population Healthy Nuclei (%) [3]: 40% | Population Hoechst High Intensity Objects (%) [3]: 5% | Population Membrane Permeable-Phenotype (%) [3]: 70% | Population Mitochondria Different-Phenotype (%) [3]: 37% | Population Mitotic Cells (%) [3]: 35% | Population Normal (%) [3]: 94% | Population Pyknosed Nuclei (%) [3]: 24% | Population Tubulin-Different-Phenotype (%) [3]: 65% | Total Cell Count [3]: 255 | Population Apoptotic (%) [4]: 68% | Population Fragmented Nuclei (%) [4]: 24% | Population Healthy Nuclei (%) [4]: 56% | Population Hoechst High Intensity Objects (%) [4]: 0% | Population Membrane Permeable-Phenotype (%) [4]: 49% | Population Mitochondria Different-Phenotype (%) [4]: 61% | Population Mitotic Cells (%) [4]: 31% | Population Normal (%) [4]: 99% | Population Pyknosed Nuclei (%) [4]: 18% | Population Tubulin-Different-Phenotype (%) [4]: 70% | Total Cell Count [4]: 102 | Population Apoptotic (%) [5]: 87% | Population Fragmented Nuclei (%) [5]: 23% | Population Healthy Nuclei (%) [5]: 64% | Population Hoechst High Intensity Objects (%) [5]: 3% | Population Membrane Permeable-Phenotype (%) [5]: 9% | Population Mitochondria Different-Phenotype (%) [5]: 4% | Population Mitotic Cells (%) [5]: 12% | Population Normal (%) [5]: 96% | Population Pyknosed Nuclei (%) [5]: 12% | Population Tubulin-Different-Phenotype (%) [5]: 6% | Total Cell Count [5]: 263 | Population Apoptotic (%) [6]: 61% | Population Fragmented Nuclei (%) [6]: 16% | Population Healthy Nuclei (%) [6]: 71% | Population Hoechst High Intensity Objects (%) [6]: 0% | Population Membrane Permeable-Phenotype (%) [6]: 5% | Population Mitochondria Different-Phenotype (%) [6]: 2% | Population Mitotic Cells (%) [6]: 38% | Population Normal (%) [6]: 99% | Population Tubulin-Different-Phenotype (%) [6]: 2% | Total Cell Count [6]: 176 | Population Apoptotic (%) [7]: 71% | Population Fragmented Nuclei (%) [7]: 36% | Population Healthy Nuclei (%) [7]: 37% | Population Hoechst High Intensity Objects (%) [7]: 5% | Population Membrane Permeable-Phenotype (%) [7]: 47% | Population Mitochondria Different-Phenotype (%) [7]: 38% | Population Mitotic Cells (%) [7]: 28% | Population Normal (%) [7]: 94% | Population Pyknosed Nuclei (%) [7]: 26% | Population Tubulin-Different-Phenotype (%) [7]: 47% | Total Cell Count [7]: 253 | Population Apoptotic (%) [8]: 69% | Population Fragmented Nuclei (%) [8]: 25% | Population Healthy Nuclei (%) [8]: 49% | Population Hoechst High Intensity Objects (%) [8]: 2% | Population Membrane Permeable-Phenotype (%) [8]: 34% | Population Mitochondria Different-Phenotype (%) [8]: 58% | Population Mitotic Cells (%) [8]: 30% | Population Normal (%) [8]: 97% | Population Pyknosed Nuclei (%) [8]: 24% | Population Tubulin-Different-Phenotype (%) [8]: 60% | Total Cell Count [8]: 95 | Population Apoptotic (%) [9]: 80% | Population Fragmented Nuclei (%) [9]: 23% | Population Healthy Nuclei (%) [9]: 67% | Population Hoechst High Intensity Objects (%) [9]: 3% | Population Membrane Permeable-Phenotype (%) [9]: 9% | Population Mitochondria Different-Phenotype (%) [9]: 6% | Population Mitotic Cells (%) [9]: 20% | Population Normal (%) [9]: 96% | Population Pyknosed Nuclei (%) [9]: 8% | Population Tubulin-Different-Phenotype (%) [9]: 6% | Total Cell Count [9]: 355 | Population Apoptotic (%) [10]: 84% | Population Fragmented Nuclei (%) [10]: 12% | Population Healthy Nuclei (%) [10]: 79% | Population Hoechst High Intensity Objects (%) [10]: 0% | Population Membrane Permeable-Phenotype (%) [10]: 6% | Population Mitochondria Different-Phenotype (%) [10]: 3% | Population Mitotic Cells (%) [10]: 15% | Population Normal (%) [10]: 99% | Population Tubulin-Different-Phenotype (%) [10]: 5% | Total Cell Count [10]: 220 | Population Apoptotic (%) [11]: 86% | Population Fragmented Nuclei (%) [11]: 44% | Population Healthy Nuclei (%) [11]: 30% | Population Hoechst High Intensity Objects (%) [11]: 5% | Population Membrane Permeable-Phenotype (%) [11]: 46% | Population Mitochondria Different-Phenotype (%) [11]: 31% | Population Mitotic Cells (%) [11]: 13% | Population Normal (%) [11]: 94% | Population Pyknosed Nuclei (%) [11]: 25% | Population Tubulin-Different-Phenotype (%) [11]: 37% | Total Cell Count [11]: 285 | Population Apoptotic (%) [12]: 66% | Population Fragmented Nuclei (%) [12]: 30% | Population Healthy Nuclei (%) [12]: 49% | Population Hoechst High Intensity Objects (%) [12]: 4% | Population Membrane Permeable-Phenotype (%) [12]: 45% | Population Mitochondria Different-Phenotype (%) [12]: 45% | Population Mitotic Cells (%) [12]: 33% | Population Normal (%) [12]: 95% | Population Pyknosed Nuclei (%) [12]: 20% | Population Tubulin-Different-Phenotype (%) [12]: 50% | Total Cell Count [12]: 109
